The test system of assay [1] is Nucleic Acid. Briefly: Binding affinity to (GC)4 DNA by SPR analysis. In kind it is nucleic-acid assay. Summed up:
(§1)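 Biosensor analysis against three immobilized DNA hairpin duplexes in degassed MES buffer (10 mM MES, 1 mM EDTA, 92 mM NaCl, 0.0005% v/v P20, pH 6.25) at 25 °C. A ligand concentration series was injected at 20 μL/min for 5 min, then dissociated for 5 min, with NaCl/NaOH regeneration. K was fitted from steady-state RU versus free ligand using a two-site binding equation.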
(In general: In SPR one partner is held on a chip, and binding of the other changes the refractive index at the surface.)

For assay [2], the system named is Nucleic Acid. Briefly: Binding affinity to AATT DNA by SPR analysis. Type of assay: nucleic-acid assay. The essentials:
as §1

Assay [3] concerns Nucleic Acid. Briefly: Binding affinity to poly(dA).poly(dT) DNA in MES buffer assessed as change in melting temperature by thermal denaturation assay. Type of assay: nucleic-acid assay.
The test system of assay [4] is Nucleic Acid. As to the kind of experiment: Binding affinity to Salmon sperm DNA in phosphate buffer assessed as change in melting temperature by thermal denaturation assay. Type of assay: nucleic-acid assay. Particulars: Salmonidae. Summed up:
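UV melting of salmon sperm DNA (150 μM base) with compound (15 μM), giving a compound:base ratio of 0.1, in 10 mM sodium phosphate buffer at pH 7. Absorbance at 260 nm was followed from 20 to 90 °C at 1 °C/min, collecting five points per °C, in a 1 cm quartz cell.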

Assay [5] deals with Nucleic Acid. Briefly: Binding affinity to poly(dA.dT)2 DNA in phosphate buffer assessed as change in melting temperature by thermal denaturation assay.
In assay [6] the test system is Nucleic Acid. Briefly: Binding affinity to poly(dA.dT)2 DNA in phosphate buffer by ITC analysis. Type of assay: nucleic-acid assay. The essentials:
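Calorimetric titration at 25 °C of 2.48 mM compound in 10 mM phosphate buffer into poly(dA·dT)2 in the cell (2 mM). There were 29 injections, spaced 300 s apart. Heat per injection was obtained by integrating the power peak area over time.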

The subject of assay [7] is Nucleic Acid. Briefly: Binding affinity to poly(dA.dT)2 DNA assessed as large induced CD signal at 0.5 mM by circular dichroism study. Type of assay: nucleic-acid assay. For orientation: Circular dichroism is widely used to follow secondary structure.
For assay [8], the system named is Nucleic Acid. As to the kind of experiment: Binding affinity to DNA assessed as large induced CD signal at 0.5 mM by circular dichroism study. Type of assay: nucleic-acid assay.
For assay [9], the system named is Nucleic Acid. Briefly: Binding affinity to (AT)4 DNA by SPR analysis. In kind it is nucleic-acid assay. Summed up: as §1

SMILES strings stand for the structures. The source made the active and inactive calls. The calls are words filed in the database; no cut-off is given here.

Consider `N=C(N)Nc1ccc(Nc2ccc(N=C3NCCN3)cc2)cc1`, for which the K in the assay on Nucleic Acid [1] was less than 1 ×10⁵ /M; with Nucleic Acid [2] it was 6.4 ×10⁵ /M.
Turning to `N=C(N)Nc1ccc(NC(=O)c2ccc(N)cc2)cc1`, the outcome in the assay on Nucleic Acid [3] and in the assay with Nucleic Acid [5] was inactive. Moreover, in the assay with Nucleic Acid [4], the ΔTm – broadly, the change in melting temperature against a reference sample – turned out to be 1 °C.
As to `N=C(N)Nc1ccc(NC(=O)c2ccc(NC3=NCCN3)cc2)cc1`, in the assay with Nucleic Acid [6], the K was determined as 1.54 ×10⁵ /M. Besides, the result in the assay on Nucleic Acid [7] and in the assay on Nucleic Acid [8] was Active. Further, the ΔTm turned out to be 10 °C in the assay with Nucleic Acid [4] and 26.1 °C in the assay with Nucleic Acid [5].
In the case of `Nc1ccc(C(=O)Nc2ccc(NC3=NCCN3)cc2)cc1`, the outcome in the assay on Nucleic Acid [3] and in the assay with Nucleic Acid [5] was inactive. In the assay with Nucleic Acid [4], the thermal shift (ΔTm) worked out at 2 °C.
As for `Nc1ccc2cc3ccc(N)cc3nc2c1`, the K in the assay with Nucleic Acid [9] amounted to 12.2 ×10⁵ /M; in the assay with Nucleic Acid [1], 6.5 ×10⁵ /M; with Nucleic Acid [2], 5.7 ×10⁵ /M.
On to `N=C(N)Nc1ccc(NC(=O)c2ccc(NC(=N)N)cc2)cc1`, for which the outcome with Nucleic Acid [7] and with Nucleic Acid [8] was Active. Moreover, the ΔTm worked out at 11 °C in the assay on Nucleic Acid [4] and 20 °C with Nucleic Acid [5]. Besides, the K in the assay on Nucleic Acid [9] is 18 ×10⁵ /M; with Nucleic Acid [1], less than 1 ×10⁵ /M; with Nucleic Acid [2], 71 ×10⁵ /M.
Turning to `O=C(Nc1ccc(NC2=NCCN2)cc1)c1ccc(NC2=NCCN2)cc1`, the K in the assay with Nucleic Acid [6] was 4.9 ×10⁵ /M; with Nucleic Acid [9], 47.7 ×10⁵ /M; in the assay with Nucleic Acid [1], less than 1 ×10⁵ /M; with Nucleic Acid [2], 93.7 ×10⁵ /M. Besides, the outcome in the assay on Nucleic Acid [7] and with Nucleic Acid [8] was Active. Also, the ΔTm in the assay on Nucleic Acid [4] was 12.5 °C; in the assay with Nucleic Acid [5], 29 °C.
As for `N=C(N)Nc1ccc(C(=O)c2ccc(N=C3NCCN3)cc2)cc1`, the K in the assay with Nucleic Acid [2] came out at 2.7 ×10⁵ /M.

Values taken from ChEMBL document CHEMBL2069239, “High DNA affinity of a series of peptide linked diaromatic guanidinium-like derivatives” (J Med Chem, 2012).
